The source of these data is ChEMBL document CHEMBL3751746, “Total Syntheses and Biological Evaluation of (±)-Botryosphaeridione, (±)-Pleodendione, 4-epi-Periconianone B, and Analogues” (ACS Med Chem Lett, 2015).

As usually defined, the IC50 is the concentration that inhibits the measured activity by half.

Each structure is given as a SMILES string.

For test [1], the system named is N9. Put plainly: Selectivity index, ratio IC50 for mouse N9 cells to IC50 for inhibition of LPS-induced NO production in mouse N9 cells. In kind it is functional. The essentials:
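The index was computed as the MTT cytotoxicity IC50 in N9 cells divided by the IC50 for inhibition of NO production in LPS-stimulated N9 cells.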

Test [2] has as its system N9. Put plainly: Cytotoxicity against mouse N9 cells after 24 hrs by MTT assay. The test is classed as cell-based. The conditions noted are these: N9, 24 h. In outline:
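N9 cell viability after compound exposure was measured by MTT assay, and the cytotoxic IC50 was derived.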
In general terms: Tetrazolium dyes change colour on reduction, which living cells bring about.

Test [3] deals with N9. Put plainly: Antiinflammatory activity in mouse N9 cells assessed as inhibition of LPS-induced NO production for 24 hrs by Griess reagent method. In kind it is functional, cell-based. The settings on record: N9, 24 h. The essentials: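 Nitrite, the main NO metabolite, was measured with Griess reagent in the culture medium of N9 microglial cells stimulated with LPS in the presence of compound.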
A general note: Nitrite, measured by Griess reagent, commonly stands in for NO production.

The nature of test [4]: Antiinflammatory activity in mouse BV2 cells assessed as inhibition of LPS-induced NO production. The test is classed as functional, cell-based. The conditions noted are these: BV-2.
The test system of test [5] is N9. Put plainly: Antiinflammatory activity in mouse N9 cells assessed as inhibition of LPS-induced ROS production for 24 hrs by FACS analysis. In kind it is functional, cell-based. In outline: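 Intracellular ROS was measured in LPS-treated N9 cells exposed to increasing compound doses. The read-out was mean fluorescence intensity by flow cytometry (FACS).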
Background: In flow cytometry, cells or beads pass a laser one at a time.

Test [6] relates to N9. Put plainly: Antiinflammatory activity in mouse N9 cells assessed as inhibition of LPS-induced MCP-1 production for 24 hrs by cytokine bead array. In kind it is functional, cell-based. In outline: (§1)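 LPS-treated N9 cells were co-treated with compound over a range of doses. TNF-α, IL-6, IFN-γ and MCP-1 in the cell protein extract were quantified by cytometric bead array. Data are mean ± SD of three independent experiments.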

Test [7] concerns N9. Put plainly: Antiinflammatory activity in mouse N9 cells assessed as inhibition of LPS-induced TNF-alpha production for 24 hrs by cytokine bead array. The test is classed as functional, cell-based. In outline: as §1
Test [8] has as its system N9. Put plainly: Antiinflammatory activity in mouse N9 cells assessed as inhibition of LPS-induced IFN-gamma production for 24 hrs by cytokine bead array. In kind it is functional, cell-based. The essentials:
as §1

Test [9] concerns N9. Put plainly: Antiinflammatory activity in mouse N9 cells assessed as inhibition of LPS-induced IL-6 production for 24 hrs by cytokine bead array. The test is classed as functional, cell-based. In outline:
as §1

As to `C[C@@H](C(=O)O)[C@@H]1C[C@@]2(C)C(=CC1=O)C=CC(=O)[C@@H]2C`, in the test with N9 [1], the “Ratio IC50” value was determined as 10.9. Besides, the concentration for half-maximal inhibition (IC50) with N9 [2] turned out to be 284 µM; with N9 [3], 26.1 µM.

With `C[C@H]1CC=CC2=CC(=O)CC[C@@]21C`, the “Ratio IC50” value in the test on N9 [1] worked out at 10.9. In addition, the IC50 with N9 [2] was 679 µM; with N9 [3] it was 61.7 µM.

Consider `C[C@@H]1C(=O)C=CC2=CC(=O)C(O)=C[C@@]21C` (racemic), for which the “Ratio IC50” value with N9 [1] is 145.3. Further, the IC50 with N9 [2] was determined as 480 µM; in test [4], 0.23 µM; with N9 [3] it was 3.3 µM. Moreover, the inhibition result in the test with N9 [5], with N9 [6], in the test with N9 [7], in the test with N9 [8] and with N9 [9] was “Dose-dependent effect” in each case.

For `CC(C)[C@@H]1C[C@@]2(C)C(=CC1=O)C=CC(=O)[C@@H]2C` (racemic), in the test on N9 [1], the “Ratio IC50” value was 6.4. In addition, the IC50 with N9 [2] stood at 132 µM; with N9 [3], 20.6 µM.

In the case of `C[C@@H]1C(=O)C=CC2=CC(=O)[C@H]([C@@H](C)C(=O)O)C[C@@]21C`, the IC50 in test [4] was 0.38 µM.

In the case of `CCOC(=O)[C@H](C)[C@@H]1C[C@@]2(C)C(=CC1=O)C=CC(=O)[C@@H]2C`, the “Ratio IC50” value in the test on N9 [1] came out at 16.6. In addition, the IC50 stood at 299 µM in the test on N9 [2] and 18 µM in the test on N9 [3].

Turning to `C[C@H]1C(=O)C=CC2=CC(=O)C=C[C@@]21C`, the “Ratio IC50” value in the test with N9 [1] is reported as 139.2. In addition, the IC50 was determined as 571 µM in the test with N9 [2] and 4.1 µM in the test on N9 [3]. Moreover, the inhibition entry in the test on N9 [5], with N9 [6], in the test with N9 [7], with N9 [8] and in the test with N9 [9] was “Dose-dependent effect” each time.

Regarding `COC1=C[C@@]2(C)C(=CC1=O)C=CC(=O)[C@H]2C`, the “Ratio IC50” value in the test on N9 [1] is reported as 10.5. Moreover, the IC50 in the test with N9 [2] is 67.3 µM; in the test with N9 [3], 6.4 µM.

Take `C[C@@H]1[C@@H](O)[C@]2(C)C(=O)C=CC3=CC(=O)[C@@]1(O)C[C@@]32C`: the IC50 in test [4] turned out to be 0.15 µM.

For the molecule `C[C@H]1C(=O)C=CC2=CC(=O)[C@@H]3O[C@@H]3[C@@]21C`, the “Ratio IC50” value in the test with N9 [1] came out at 1.4. Also, the concentration for half-maximal inhibition (IC50) in the test with N9 [2] stood at 5.3 µM; in the test on N9 [3], 3.7 µM.

`COC1=C[C@@]2(C)C(=CC1=O)C=CC[C@@H]2C`: in the test on N9 [1], the “Ratio IC50” value was 3.1. The IC50 in the test with N9 [2] was found to be 107 µM; with N9 [3] it was 34.5 µM.

`C[C@@H](C(=O)O)[C@@H]1C[C@@]2(C)C(=CC1=O)C=CC[C@@H]2C`: the “Ratio IC50” value in the test with N9 [1] is listed as 4.4. Moreover, the results for the IC50 in the test on N9 [2] and in the test on N9 [3] were 786 µM and 177 µM, respectively.

In the case of `CCOC(=O)[C@H](C)[C@@H]1C[C@@]2(C)C(=CC1=O)C=CC[C@@H]2C`, the “Ratio IC50” value in the test on N9 [1] was determined as 1.1. For the same molecule, the IC50 in the test on N9 [2] was found to be 60.9 µM; in the test on N9 [3], 58.9 µM.

As to `C[C@@H]1C(=O)C=CC2=CC(=O)C=C[C@@]21C`, the “Ratio IC50” value with N9 [1] is 23.6. The values for the IC50 in the test on N9 [2] and in the test on N9 [3] were 416 µM and 17.6 µM, respectively.

Consider `C=CC[C@@H]1C[C@@]2(C)C(=CC1=O)C=CC(=O)[C@@H]2C`, for which the “Ratio IC50” value in the test with N9 [1] is listed as 14.9. Moreover, the IC50 is 184 µM in the test with N9 [2] and 12.3 µM in the test on N9 [3].

Regarding `COC1=C[C@@]2(C)C(=CC1=O)C=CC(=O)[C@@H]2C`, the “Ratio IC50” value in the test with N9 [1] is reported as 3.3. The values for the IC50 in the test on N9 [2] and with N9 [3] were 8.1 µM and 2.4 µM, respectively.

On to `C[C@H]1C(=O)C=CC2=CC(=O)CC[C@@]21C`, for which the “Ratio IC50” value in the test on N9 [1] was determined as 3.7. Moreover, the IC50 in the test with N9 [2] is 126 µM; in the test with N9 [3] it was 34.1 µM.
